Test results: ChEMBL document CHEMBL2417527, “Prenylated and geranylated flavonoids increase production of reactive oxygen species in mouse macrophages but inhibit the inflammatory response” (J Nat Prod, 2013)
pIC50: −log10 of the molar value. Calls of active or inactive are those of the source. The calls are words filed in the database; no cut-off is given here.

What was measured:
[1] = test system: J774.A1; test: Induction of ROS production in LPS-stimulated mouse J774A1 cells at 0.25 to 1.25 uM after 24 hrs by flow cytometry; format: functional, cell-based
Procedure, shortened: (§1)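 Macrophages in serum-free DMEM were pretreated with compound (0.25 or 1.25 μM) for 1 h. E. coli 0111:B4 LPS (1 μg/mL) was then added for 24 h, with DCFH2-DA added 30 min before the end. DCF fluorescence was measured by flow cytometry (ex 488/em 525 nm). Results were compared with cells given vehicle plus LPS.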

[2] = test system: J774.A1; test: Induction of ROS production in LPS-stimulated mouse J774A1 cells at 1.25 uM after 30 mins by flow cytometry relative to control; format: functional
[3] = test system: J774.A1; test: Induction of ROS production in mouse J774A1 cells at 0.25 uM after 30 mins by flow cytometry relative to control; format: functional
Procedure, shortened: (§2)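 Cells were grown to 80–90% confluence and switched to serum-free DMEM. They were loaded with 10 μM DCFH2-DA for 1 h, and compound (0.25 or 1.25 μM, 0.1% DMSO) was added for the final 30 min. Cells were washed, scraped off in PBS/lidocaine, and DCF was measured by flow cytometry (ex 488/em 525 nm). Results were compared with vehicle-treated cells; mean ± SE of four experiments.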

[4] = test system: J774.A1; test: Induction of ROS production in mouse J774A1 cells at 1.25 uM after 30 mins by flow cytometry relative to control; format: functional; procedure, shortened: as §2
[5] = Antioxidant activity assessed as hypochlorous acid scavenging activity by fluorescence assay; format: functional
Procedure, shortened: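 Oxidation of dihydrorhodamine 123 to rhodamine was followed. Final concentrations were 100 mM phosphate buffer (pH 7.4), compound in methanol at 0.625–100 μM, 5 μM DHR and 5 μM HClO. Fluorescence (ex 485, em 528 nm) was read at 37 °C immediately after mixing. Five independent experiments were run, each in triplicate.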

[6] = Antioxidant activity assessed as hydrogen peroxide radical scavenging activity by chemiluminescence method; format: functional
Procedure, shortened: (§3)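 Lucigenin chemiluminescence was used. Each reaction contained 50 mM Tris-HCl (pH 7.4), compound in DMSO at 125–1000 μM, 800 μM lucigenin and 1% (v/v) H2O2. Luminescence was read at 37 °C immediately after mixing. Five independent experiments were run, each in triplicate.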

[7] = Antioxidant activity assessed as NADH/phenazine methosulfate generated superoxide anion scavenging after 2 mins by NBT reduction assay; format: functional
Procedure, shortened: (§4)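 Superoxide was generated by NADH/PMS. Final concentrations were 19 mM phosphate buffer (pH 7.4), compound in DMSO at 12.5–1000 μM, 166 μM NADH, 43.3 μM NBT and 2.7 μM PMS. NBT reduction to diformazan was read as absorbance at 560 nm after 2 min of mixing at room temperature. Five independent experiments were run, each in triplicate.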

[8] = test system: J774.A1; test: Reduction of LPS-induced COX2 expression in mouse J774A1 cells at 1.25 uM pretreated 1 hr before LPS challenge measured after 24 hrs; format: functional, cell-based
Procedure, shortened: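 Macrophages were pretreated with 1.25 μM compound for 1 h, then stimulated with 1 μg/mL LPS for 24 h. Lysates (40 μg protein) were run on 12% gels and blotted to PVDF. COX-2 was detected with antibody at 1:500 and normalized to β-actin by densitometry. Four independent experiments.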

[9] = test system: J774.A1; test: Induction of ROS production in mouse J774A1 cells at 1.25 uM after 24 hrs by flow cytometry relative to control
[10] = test system: J774.A1; test: Induction of ROS production in mouse J774A1 cells at 0.25 to 1.25 uM after 30 mins by flow cytometry relative to control; format: functional; procedure, shortened: as §2
[11] = Antioxidant activity assessed as hydrogen peroxide radical scavenging activity at 1 mM by chemiluminescence method; format: functional; procedure, shortened: as §3
[12] = Antioxidant activity assessed as NADH/phenazine methosulfate generated superoxide anion scavenging at 1 mM after 2 mins by NBT reduction assay; format: functional; procedure, shortened: as §4
[13] = test system: J774.A1; test: Reduction of ROS production in LPS-stimulated mouse J774A1 cells at 0.25 to 1.25 uM after 24 hrs by flow cytometry; format: functional, cell-based; procedure, shortened: as §1
[14] = test system: J774.A1; test: Reduction of ROS production in LPS-stimulated mouse J774A1 cells at 0.25 to 1.25 uM after 30 mins by flow cytometry; format: functional, cell-based
[15] = test system: J774.A1; test: Effect on ROS production in LPS-stimulated mouse J774A1 cells at 0.25 to 1.25 uM after 30 mins by flow cytometry; format: functional, cell-based

| Structure (SMILES) | Activity [1] | fold change (FC) [2] | fold change (FC) [3] | fold change (FC) [4] | pIC50 [5] | pIC50 [6] | pIC50 [7] | Activity [8] | fold change (FC) [9] | fold change (FC) [10] | Activity [11] [%] | Activity [12] [%] | Activity [13] | Activity [14] | Activity [15] |
| --- | --- | --- | --- | --- | --- | --- | --- | --- | --- | --- | --- | --- | --- | --- | --- |
| CC(C)=CCc1c(-c2ccc(O)cc2O)oc2cc3c(c(O)c2c1=O)C=CC(C)(C)O3 [CUDRAFLAVONE B] | Active | 1.71 | 2.13 | 3.12 | 5.74 | 3.19 | 3.66 | inactive | 2 |  |  |  |  |  |  |
| CC(C)=CCc1c2c(c3occ(-c4ccc(O)cc4)c(=O)c3c1O)C=CC(C)(C)O2 [OSAJIN] | Active | 1.59 |  |  | 4.51 | < 3.00 | < 3.00 |  |  | 0.95 | 17 | 39 |  |  |  |
| CC(C)=CCc1c2c(c3occ(-c4ccc(O)c(O)c4)c(=O)c3c1O)C=CC(C)(C)O2 [POMIFERIN] |  |  |  |  | 5.04 | 3.05 | 4.13 |  |  | 0.95 |  |  | Active | Active |  |
| CC(C)=CCC/C(C)=C/Cc1c(O)cc2c(c1O)C(=O)C[C@@H](c1ccc(O)c(O)c1)O2 [NYMPHAEOL A] |  |  |  |  | 5.64 | 3.26 | 4.39 | Active | 0.79 | 0.95 |  |  |  |  | inactive |
